GSH fluor: GSH bead compound fluorescence profile. hit rate 0.25% among 190,000. fluorescence (KMESF) at 10 µM. GSH beads flow cytometry, compound fluorescence 488/530 nm; hits give high values; in the data active means fluorescence above about 89;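 further: glutathione beads carrying GST-tagged Bcl family fusion proteins plus one bare bead set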
ABCB1 inh: human ABCB1 inhibition, ABCG2 as counter-screen; inhibition, % at 6.6 µM; P08183; CCRF-Adr cells, JC-1 efflux, flow cytometry; AID 1326; hit rate 0.067% among 190,000; in the data active means inhibition above about 40%;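 further: higher value means more JC-1 retained so stronger ABCB1 efflux block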
Avidin bead fluor: compound fluoresces at 488/530 nm on avidin beads. AID 1775. compound fluorescence 488/530 nm, flow cytometry; hits give high values. hit rate 0.38% among 220,000. fluorescence (KMESF) at 10 µM; in the data active means fluorescence above about 47
Lmaj promast: Leishmania major promastigote growth inhibition; Leishmania major promastigotes, resazurin fluorescence viability; hit rate 9% among 200,000; inhibition, % at 10 µM;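 further: promastigotes grown with compound for 44 hours at 28 °C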
PKD1 kinase inh: inhibitors of human PKD1 kinase; Q15139; PKD1 kinase fluorescence polarization assay; inhibition, % (concentration not given with the values); hit rate 0.056% among 200,000; AID 797
ABCG2 inh: blocks JC-1 efflux by human ABCG2 transporter | hit rate 0.1% among 190,000 | Q9UNQ0 | AID 1325 | inhibition, % at 6.6 µM | IgMXP3 cells, flow cytometry;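 active means inhibition above 80%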
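Times: 10 min at 25 °C | Test system: Two drug-resistant human cell lines, ABCG2 and ABCB1 | Quantity: 3 million cells/mL final, two lines in 1:1 ratio | Signal: Flow cytometry, 530 nm JC-1 signal | Dosing: Compound at 6.6 µM | Controls: Nicardipine and DMSO wells | Reagent: JC-1 as fluorescent efflux pump substrate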
Hits are given with their value; – = inactive; · = no result shown. Many of the other results were omitted from the sample, so hits are more common in it than they were. Unless noted, no stated cut-off is given here; in the data, active means inhibition above about 50%; inactive means the rest.

SMILES	GSH fluor	ABCB1 inh	Avidin bead fluor	Lmaj promast	PKD1 kinase inh	ABCG2 inh
CC(C)c1c(O)nc(SCC(=O)Nc2ccc3c(c2)CCC3)[nH]c1=O	–	–	–	–	–	–
CC(C)(C)n1nnnc1C(c1ccccn1)N(Cc1ccccc1)Cc1ccc(Cl)cc1 (centres undefined)	–	–	–	53.4	–	–
CCOC(=O)C1(Cc2ccc(Cl)cc2)CCN(CCCn2cccn2)CC1	–	–	–	84.7	–	–
CCN(CC)S(=O)(=O)c1cccc(NC(=O)COc2ncnc3sccc23)c1	–	–	–	–	–	–
COc1ccc(C(=O)/C=C/Nc2cc(C)on2)c(OC)c1	–	–	–	–	–	–
Cc1ccc(CNC(=O)C2c3ccccc3C(=O)N3CCc4ccccc4C23)o1 (centres undefined)	–	–	–	–	–	–
Cc1cccc(CN2CCCC(C(=O)c3ccc4c5c(cccc35)CC4)C2)n1 (centres undefined)	–	–	–	53	–	–
N#CC1=C(N)Oc2n[nH]c(-c3ccccc3)c2C1c1cccnc1 (centres undefined)	–	–	–	–	–	–
CC(C)(C)CC(C)(C)NC(=O)/C=C/C(=O)O	·	·	–	·	·	·
CCN(CC)P(=O)(Nc1ccccc1Br)c1ccc(N(C)C)cc1NC(=O)c1ccco1 (centres undefined)	–	–	–	73.2	–	–
COc1ccc(N2CCN(c3nc(NC(C)(C)C)nc(N4CCCCC4)n3)CC2)cc1	–	–	–	97	–	–
COc1ccc(NS(=O)(=O)c2cc(N/C(=N\S(=O)(=O)c3ccccc3)c3ccc(F)cc3)ccc2Cl)cc1	–	–	–	76	–	–
O=C(C1CCCCN1S(=O)(=O)c1ccccc1[N+](=O)[O-])N1CCOCC1 (centres undefined)	–	–	–	–	–	–
COc1ccccc1NS(=O)(=O)c1cccc(NC(=O)c2sc3ccccc3c2Cl)c1	–	–	–	95	–	–
O=C(NC(CO)Cc1ccc([N+](=O)[O-])cc1)C(Cl)Cl (centres undefined)	–	·	–	63	–	·
CNC(=S)NC12CC3CC(CC(C3)C1)C2	–	–	–	–	–	–
NC(=O)CCC(NS(=O)(=O)c1ccc(Cl)cc1)C(=O)NCc1ccc(Cl)cc1 (centres undefined)	–	–	–	60.2	–	–
Cc1ccc(NC(=O)c2ccc(OC(F)(F)F)cc2)cc1S(=O)(=O)N(C)C	–	–	–	–	–	–
CCOC(=O)c1cc2c(=O)n3ccccc3nc2n(C(C)C)c1=NC(=O)c1c(-c2ccccc2Cl)noc1C	–	–	–	87.5	–	–
Cc1cc(C)nc(N/C(=N\S(=O)(=O)Cc2ccccc2)Nc2ccccc2Br)n1	–	–	–	–	–	–
O=C(Oc1c(Cl)cc(Cl)c2cccnc12)c1cccs1	–	–	–	–	–	–
Cc1cc2c(cc1C)NC(c1c(C)n(C)n(-c3ccccc3)c1=O)C1=C(CC(C)(C)CC1=O)N2 (centres undefined)	–	–	–	100	–	–
COc1ccc(Cc2[nH]n3c(=O)cc(C(C)C)nc3c2-c2ccccc2)cc1	–	–	–	97.1	–	–
O=C(NC1CCCCC1)c1noc2c1CCCCC2	–	–	–	–	–	–
CC1=CC2=NC(=O)/C(=C\c3cc(C)n(-c4ccc(F)cc4)c3C)C(=N)N2O1	–	–	–	–	–	–
SMILES	GSH fluor	ABCB1 inh	Avidin bead fluor	Lmaj promast	PKD1 kinase inh	ABCG2 inh
O=S(=O)(c1cccc(NC(=S)Nc2ccc(Br)cc2Cl)c1)N1CCOCC1	–	–	–	52	–	–
CCOC(=O)C(C(=O)OCC)C1OC(=O)c2cc3c(cc21)C(=O)OC3C(C(=O)OCC)C(=O)OCC (centres undefined)	–	–	200	–	–	–
CC1(C)CC(NCCN2CCN(C3=CC(=C(C#N)C#N)CC(C)(C)C3)CC2)=CC(=C(C#N)C#N)C1	–	–	–	–	–	–
Cc1cc(-n2c(C)cc(C(=O)COc3ccc([N+](=O)[O-])cc3)c2C)no1	–	–	–	–	–	–
Cc1ccc2[nH]cc(CCNC(=O)CN3C(=O)c4ccccc4C3=O)c2c1	–	–	–	–	–	–
C#CCSc1nc(N)c2c(n1)OC(N)=C(C#N)C2c1cccnc1 (centres undefined)	–	–	–	76	–	–
CCOC(=O)Cn1nc(-c2ccc(Cl)cc2)cc1N	–	–	–	55	–	–
